In the library only some 4% were active in any assay of this set; here they are far more common.
XBP1 UPR activ: activators of adaptive XBP1 UPR arm, primary screen, cell-based, CHO-XBP1 luciferase reporter, luminescence, uHTS. activation, % at 20 µM. IRE1-XBP1 UPR activation; percent of tunicamycin response, DMSO as zero. AID 463104, 2010. 330,000 tested, 0.33% active;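 active means versus positive control, 20 µM dose yields 30% or more activation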
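Assay system: IRE1-XBP1 luciferase reporter CHO line. Input: 1000 cells/well. Buffer or medium: F12 with 10% serum. Doses: 20 µM, 1% DMSO. Times: overnight seeding at 37 °C, 6 h compound treatment at 37 °C. Technique: Steady-Glo luciferase glow luminescence, 10 min after reagent addition.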
UPR CHOP act: activators of apoptotic CHOP UPR arm, primary screen, cell-based, CHO-CHOP luciferase reporter, luminescence, uHTS | UPR activation; percent of tunicamycin response over DMSO baseline | activation, % at 10 µM | 330,000 tested, 0.34% active | AID 449763, 2010;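 active means at 10 µM dose, activation of 40% or more, normalized to positive control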
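Assay system: CHO cells with stable CHOP pathway luciferase reporter; Buffer or medium: F12 plus 10% serum; Times: 16-18 h cell attachment, then 6 h compound exposure, 37 °C; Signal: luciferase luminescence; Read-out basis: percent activation relative to tunicamycin control; Control set: tunicamycin high control, DMSO low control.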
Mdm2-MdmX inh: inhibitors of human Mdm2-MdmX association, primary screen, cell-based, luminescence, split luciferase, SaOS-2, uHTS; AID 485346, 2010; 330,000 tested, 3% active; Protein Mdm4 (Homo sapiens) + E3 ubiquitin-protein ligase Mdm2 (Homo sapiens), …; SaOS-2 split-luciferase Mdm2/MdmX complementation; inhibition, % at 8 µM;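 active means inhibition of at least 50% at 8 µM in the primary screen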
Target sequence (O15151 whole entry, looked up): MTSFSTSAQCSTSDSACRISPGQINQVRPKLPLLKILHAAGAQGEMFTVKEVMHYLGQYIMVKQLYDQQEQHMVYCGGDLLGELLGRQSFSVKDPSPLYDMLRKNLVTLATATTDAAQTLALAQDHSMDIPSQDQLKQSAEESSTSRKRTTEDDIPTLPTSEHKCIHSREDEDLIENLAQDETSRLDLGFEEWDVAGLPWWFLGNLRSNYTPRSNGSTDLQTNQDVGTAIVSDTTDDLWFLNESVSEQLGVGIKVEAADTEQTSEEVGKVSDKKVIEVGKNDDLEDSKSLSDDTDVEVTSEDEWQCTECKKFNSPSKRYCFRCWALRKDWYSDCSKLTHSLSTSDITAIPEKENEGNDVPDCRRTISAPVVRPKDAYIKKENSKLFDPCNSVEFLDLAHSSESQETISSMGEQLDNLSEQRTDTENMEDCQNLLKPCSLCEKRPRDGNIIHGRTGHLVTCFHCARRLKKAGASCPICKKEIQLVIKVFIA
Target sequence (Q00987 whole entry, looked up): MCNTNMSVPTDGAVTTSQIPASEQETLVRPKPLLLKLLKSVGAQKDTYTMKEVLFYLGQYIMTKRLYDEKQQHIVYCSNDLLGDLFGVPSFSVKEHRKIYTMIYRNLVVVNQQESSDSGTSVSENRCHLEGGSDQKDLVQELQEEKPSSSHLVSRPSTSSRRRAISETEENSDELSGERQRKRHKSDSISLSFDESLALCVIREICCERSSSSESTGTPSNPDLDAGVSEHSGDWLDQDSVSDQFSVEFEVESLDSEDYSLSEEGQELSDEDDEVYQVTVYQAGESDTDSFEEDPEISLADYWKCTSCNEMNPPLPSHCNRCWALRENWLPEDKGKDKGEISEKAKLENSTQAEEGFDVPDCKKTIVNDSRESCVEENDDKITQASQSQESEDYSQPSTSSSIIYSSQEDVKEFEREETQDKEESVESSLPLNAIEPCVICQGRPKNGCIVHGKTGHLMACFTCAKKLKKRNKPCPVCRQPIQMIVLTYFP
ABHD5-PLIN5 inh: ABHD5-PLIN5 interaction inhibitors, primary screen, cell lysate, split luciferase complementation, luminescence; Perilipin-5 (Homo sapiens) + 1-acylglycerol-3-phosphate O-acyltransferase ABHD5 (Homo …; inhibition, % at 4 µM; AID 602281, 2012; 360,000 tested, 0.78% active; Split G. princeps luciferase complementation, 4 h;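 active means inhibition above the mean inhibition across every tested compound plus 3 SD, cut at about 22% in these data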
Exocytosis inh: LAMP-1 surface exposure blockers, TALL-104 cells – cell-based, flow cytometry, MLPCN library, primary screen. TALL-104 LAMP-1 surface exposure; cells stimulated with thapsigargin and PMA. inhibition, % at 10 µM. 360,000 tested, 0.66% active;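 active means inhibition above about 55%, limit read from the data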
ABHD5-PLIN5 conf: ABHD5-PLIN5 interaction inhibitors, confirmation, biochemical, luminescence | shares compounds with ABHD5-PLIN5 inh | inhibition, % at 4 µM | 2,200 tested, 67% active | AID 651612, 2012; in the data active means inhibition above about 23%
HNF4 counter: HNF4 dimerization inhibitors, counter-screen for ABHD5-PLIN5 interaction inhibitor project, biochemical, split-luciferase complementation, luminescence. inhibition, % at 4 µM. 2,200 tested, 77% active. shares compounds with ABHD5-PLIN5 inh. AID 651674, 2012;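 active means mean inhibition across replicate wells exceeding the computed hit threshold, cut at about 13% in these data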;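 further: light from luciferase halves that rejoin when HNF4 fusion proteins dimerize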
Of the large screens only hits and unclear results are named; the others gave an inactive call (follow-up assays come after a bar, where shown); ! = not active in a repeat.

COc1cc(C=CC(=O)c2ccccc2)cc(OC)c1OC	ABHD5-PLIN5 inh 48 (no result: XBP1 UPR activ, UPR CHOP act, Mdm2-MdmX inh) | ABHD5-PLIN5 conf 68 | HNF4 counter 50
CCN1C(=O)/C(=C\N2CCCCCC2)SC1=S	none
O=C(CCl)N1N=C(c2ccco2)CC1c1cccs1 (configuration not stated)	ABHD5-PLIN5 inh 24 (no result: XBP1 UPR activ, UPR CHOP act, Mdm2-MdmX inh) | ABHD5-PLIN5 conf 30 | HNF4 counter 20
CCOC(=O)[C@]12CCC=C1N(Cc1ccco1)C(=O)[C@H](CC(=O)NCc1ccc(C)o1)C2	none (no result: XBP1 UPR activ, UPR CHOP act, Mdm2-MdmX inh)
C#CCN(C[C@@H]1[C@@H](OC(=O)NC2CCCC2)[C@@H](OC(=O)NC2CCCC2)Cn2c(=O)ccc(=O)n21)S(=O)(=O)c1ccc(C)cc1	ABHD5-PLIN5 inh 37.8 (no result: XBP1 UPR activ, UPR CHOP act, Mdm2-MdmX inh) | ABHD5-PLIN5 conf 64.3 | HNF4 counter 24.4
COc1ccccc1/C=C/C(=O)c1ccc(Cl)cc1	ABHD5-PLIN5 inh 27 | ABHD5-PLIN5 conf 69 | HNF4 counter 49
Cc1ccc(C)c(-n2sc3ccc(F)cc3c2=O)c1	ABHD5-PLIN5 inh 99.8 | ABHD5-PLIN5 conf 76.2 | HNF4 counter 114.4
CC(=O)C1=C(S(=O)(=O)c2ccc(C)cc2)CS(=O)(=O)C1	ABHD5-PLIN5 inh 29 | ABHD5-PLIN5 conf 99 | HNF4 counter 110
Cc1cc(SCc2ccccc2Cl)nc(=O)[nH]1	none
NC(=O)c1cc2cc(Br)ccc2oc1=NCc1ccccc1	ABHD5-PLIN5 inh 61.7 | ABHD5-PLIN5 conf inactive | HNF4 counter 29.2
Cc1ccc(C2C3=C(CCCC3=O)N=C3c4ccccc4C(=O)C32)cc1 (configuration not stated)	ABHD5-PLIN5 inh 33 | ABHD5-PLIN5 conf 51 | HNF4 counter 55
COc1ccccc1/C=C/C(=O)c1ccccc1	ABHD5-PLIN5 inh 29 (no result: XBP1 UPR activ, UPR CHOP act, Mdm2-MdmX inh) | ABHD5-PLIN5 conf 55 | HNF4 counter 34
O=C(CCN1C(=O)/C(=C\c2ccccc2)SC1=S)N1CCOCC1	none
COc1ccc(OC)c(/C=C/C(=O)c2ccc(Cl)cc2)c1	ABHD5-PLIN5 inh 49 | ABHD5-PLIN5 conf 72 | HNF4 counter 55
CCOC(=O)c1sc(NC(=O)c2ccc(S(=O)(=O)N3CCOCC3)cc2)nc1-c1ccccc1	none
Cc1ccc2nc(C(C)(C)C)c(Cc3ccsc3)n2c1	ABHD5-PLIN5 inh 40 (no result: XBP1 UPR activ, UPR CHOP act, Mdm2-MdmX inh) | ABHD5-PLIN5 conf 55 | HNF4 counter 48
Cc1ccc(-c2ccc(SCC(=O)Nc3cc(C)on3)nn2)cc1	ABHD5-PLIN5 inh 55 | ABHD5-PLIN5 conf inactive | HNF4 counter inactive
COc1cc2cc(/C=C/C(=O)c3ccco3)c(Cl)nc2cc1OC	ABHD5-PLIN5 inh 38.4 | ABHD5-PLIN5 conf 89.7 | HNF4 counter 82.0
O=C(Nc1nc(-c2ccco2)c(-c2ccco2)s1)C1CCC1	ABHD5-PLIN5 inh 35.7 | ABHD5-PLIN5 conf inactive | HNF4 counter 46.0
COc1ccc(-c2ccc3[nH]c4c(c3c2)CCN2C[C@@H]([C@H](C)O)[C@@H](N(C)C(=O)Nc3cc(Cl)cc(Cl)c3)C[C@@H]42)cc1	none (no result: XBP1 UPR activ, UPR CHOP act, Mdm2-MdmX inh)
COc1ccc(C(=O)N2CC(c3ccc(Cl)cc3)CC2=O)cc1 (configuration not stated)	none
COc1ccc(-c2cc(C3CCN(c4cc(Cl)nc(N)n4)CC3)[nH]n2)cc1	none
CCCc1nnc(NC(=O)c2nc(S(=O)(=O)Cc3ccc(C)cc3)ncc2Cl)s1	ABHD5-PLIN5 inh 44 | ABHD5-PLIN5 conf 77 | HNF4 counter 53
CCOC(=O)c1ccc(NC(=O)c2nc(S(=O)(=O)Cc3ccccc3)ncc2Cl)cc1	ABHD5-PLIN5 inh 49 | ABHD5-PLIN5 conf 92 | HNF4 counter 92
COc1cc(SC#N)ccc1N=Cc1c(C)[nH]n(-c2ccc(C)cc2C)c1=O	ABHD5-PLIN5 inh 27 | ABHD5-PLIN5 conf 38 | HNF4 counter 26
Cc1csc2nc(COC(=O)CNC(=O)c3ccc(Cl)cc3)cc(=O)n12	none
COc1cc(N=c2ssnc2Cl)c(OC)cc1Cl	ABHD5-PLIN5 inh 41.2!, Exocytosis inh 98.9! | ABHD5-PLIN5 conf 74.4 | HNF4 counter 105.7
COc1ccc(NC(=O)C2C(c3ccccc3)C2(Cl)Cl)cc1 (configuration not stated)	none
Cc1c(Nc2cc(N3CCCCCC3)c3nonc3c2[N+](=O)[O-])c(=O)n(-c2ccccc2)n1C	none
C#CCOCCOCCOCCNc1nc(N2CCN(C(=O)CCCCCCCCCCNC(=O)[C@H](CO)n3cc(CCCCCN)nn3)CC2)nc(N2CCN(C(=O)CCCCCCCCCCNC(=O)[C@H](CCCN=C(N)N)n3cc(C[C@@H](C)CC)nn3)CC2)n1	none (no result: ABHD5-PLIN5 inh, Exocytosis inh)
COc1ccc(-n2sc3ccc(F)cc3c2=O)cc1	ABHD5-PLIN5 inh 86.3 | ABHD5-PLIN5 conf 93.2 | HNF4 counter 119.6
COc1cc(O)c(C(=O)/C=C/c2ccccc2)c(OC)c1	ABHD5-PLIN5 inh 27 | ABHD5-PLIN5 conf 50 | HNF4 counter 44
C[C@H](CO)N1C[C@H](C)[C@@H](CN(C)Cc2ccc(Oc3ccccc3)cc2)Oc2c(NC(=O)C3CC3)cccc2C1=O	ABHD5-PLIN5 inh 28 | ABHD5-PLIN5 conf inactive | HNF4 counter inactive
COc1ccc2cc3cc(C(=O)N4CCN(c5ccccc5)CC4)oc3nc2c1	none
COc1ccc(OC)c2sc(NC(=O)C3=COCCO3)nc12	ABHD5-PLIN5 inh 38 | ABHD5-PLIN5 conf inactive | HNF4 counter inactive
CC(=O)C1=C(O)C(=O)N(c2cc(C(C)(C)C)on2)C1c1ccc(C(C)C)cc1 (configuration not stated)	none
CCOc1cc(/C=C/c2cc(C(=O)O)c3ccccc3n2)ccc1OC	none
CC(C)C[C@H](N)c1nnc(S(=O)(=O)Cc2cccc(F)c2)o1	ABHD5-PLIN5 inh 38.0 | ABHD5-PLIN5 conf 42.3 | HNF4 counter 75.9
C[C@H]1CN([C@@H](C)CO)C(=O)c2cccc(NC(=O)Nc3ccc(C(F)(F)F)cc3)c2O[C@H]1CN(C)C	ABHD5-PLIN5 inh 28 | ABHD5-PLIN5 conf inactive | HNF4 counter inactive
CN(CC(=O)Nc1ccccc1C(F)(F)F)C(=O)C1CC1	none
Nc1c(C(=O)NCc2ccco2)nnn1CC(=O)Nc1ccc2c(c1)OCO2	none
CC1(C)Cc2c(c(-c3ccco3)nc3sc4c(NCCCO)ncnc4c23)CO1	ABHD5-PLIN5 inh 33 | ABHD5-PLIN5 conf inactive | HNF4 counter 23

Bioassay records deposited in PubChem by several laboratories.
